# Assay results taken from article PMC7384521 (ACS chemical biology, 2020).
# Experiments:
# ENL(YEATS)-HiBiT [1] = assay: HiBiT CETSA performed on pre-lysed cells; details: cells lysed first, then treated; 37 °C
# ENL(YEATS)-HiBiT [2] = assay: HiBiT CETSA; assay type: cell-based
# SMARCA4(BD)-HiBiT = assay: HiBiT CETSA of SMARCA4; assay type: cell-based; details: for luminescence of SMARCA4(BD)-HiBiT: OCI/AML-2 cells, 37 °C
# Procedure, shortened: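 SMARCA4 bromodomain (residues 1426-1531) fused to HiBiT, stably expressed in OCI/AML-2 cells (alpha-MEM, 20% FBS) by lentiviral spinoculation: 2,000 rpm, 1 h, room temperature, 8 μg/mL polybrene. Cells were drug-treated at 37 °C without heating. Raw luminescence was read after adding Nano-Glo HiBiT lytic detection reagent.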
# AF9(YEATS)-HiBiT = assay: ITDR at 37 °C of AF9; assay type: cell-based; details: OCI/AML-2 cells, 1 hour
# full-length ENL-HiBiT = assay: HiBiT CETSA melt curve of full-length ENL-HiBiT; assay type: cell-based; details: HEK293T cells
# ENL YEATS [3] = target: T1, ENL YEATS (Homo sapiens, UniProt Q03111); assay: MALDI-TOF mass spectrometry for covalent adducts; details: high-resolution MALDI-TOF
# T1 sequence (Q03111 1-148): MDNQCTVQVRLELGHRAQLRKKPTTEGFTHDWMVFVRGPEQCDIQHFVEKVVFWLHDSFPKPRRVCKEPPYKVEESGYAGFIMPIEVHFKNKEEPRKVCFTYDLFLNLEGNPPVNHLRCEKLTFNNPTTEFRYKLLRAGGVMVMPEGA
# endogenous ENL protein = assay: Immunoblot-based CETSA on endogenous ENL; assay type: cell-based; details: 80 μM, OCI/AML-2 cells, 1 hr
# Procedure, shortened: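 CETSA on endogenous ENL followed a previously published protocol. Immunoblot detection used an anti-ENL rabbit monoclonal antibody (D9M4B) and an anti-GAPDH mouse monoclonal antibody (6C5).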
# AF9 YEATS = target: T2, AF9 YEATS (Homo sapiens, UniProt P42568); assay: HTRF histone-binding assay, AF9 YEATS with H3K27cr; details: read-out: IC50, HTRF AF9 YEATS crotonyl-lysine recognition
# T2 sequence (P42568 1-138 limits assumed): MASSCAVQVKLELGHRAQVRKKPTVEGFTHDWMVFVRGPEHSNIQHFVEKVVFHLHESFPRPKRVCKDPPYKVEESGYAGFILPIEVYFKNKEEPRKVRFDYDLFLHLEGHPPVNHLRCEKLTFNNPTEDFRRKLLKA
# Procedure, shortened: (§1)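 HTRF in 25 mM HEPES pH 7, 20 mM NaCl, 0.2% Pluronic F-127, 0.05% BSA, with 1 nM Eu-anti-His antibody and 8.9 nM APC-streptavidin. ENL: recombinant His-tagged ENL YEATS(1-148), 5 nM, with 13.3 nM biotinylated H3(13-32)K27cr. AF9: purchased AF9 YEATS, 5 nM, with 100 nM of the same peptide. Compound pin-transferred, incubated ≥2 h; 337 nm excitation, 665/620 nm ratio; percent inhibition scaled to vehicle (max) and no-peptide (min) wells.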
# BRD4 bromodomain 1 (BD1) = assay: HTRF histone-binding assay, BRD4 BD1 with tetra-acetyl H4
# Procedure, shortened: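 BRD4 BD1 (purchased, 10 nM) with 13.3 nM tetra-acetylated H4. Buffer was 25 mM HEPES pH 7, 20 mM NaCl, 0.2% Pluronic F-127, 0.05% BSA; detection used 1 nM Eu-anti-His antibody plus 8.9 nM APC-streptavidin. Compound added by pin tool and incubated 2 h or more. Read at 337 nm excitation as the 665/620 nm emission ratio; percent inhibition relative to vehicle (maximum) and no-peptide (minimum) controls.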
# ENL YEATS [4] = target: T1, ENL YEATS; assay: HTRF histone-binding assay, ENL YEATS with H3K27cr
# Procedure, shortened: as §1
# YEATS4/GAS41 = assay: Biolayer interferometry, immobilized biotin-YEATS4; assay type: binding; details: BLI
compound,measurement,setting,value
C[C@H]1CCCN1Cc1nc2cc(NC(=O)c3ccc4c(cnn4C)c3)ccc2[nH]1 [SGC-iMLLT],luminescence of ENL(YEATS)-HiBiT in cell lysates,ENL(YEATS)-HiBiT [1],luminescence was increased
same,"ITDR luminescence, wild-type ENL YEATS","ENL(YEATS)-HiBiT [2]; 37 °C, HEK293T cells, 1 hour",dose-responsive increases in luminescence
same,CETSA melt curve of ENL(YEATS)-HiBiT,"ENL(YEATS)-HiBiT [2]; HEK293T cells, 1-hour treatment, luminescence normalized to 37 °C",rightward shift
same,luminescence of SMARCA4(BD)-HiBiT,SMARCA4(BD)-HiBiT,no such effect
same,"ITDR luminescence, AF9(YEATS)-HiBiT",AF9(YEATS)-HiBiT,dose-dependent increases in luminescence
same,luminescence-based melt curve of full-length ENL-HiBiT,full-length ENL-HiBiT,did not affect
"crotonylated histone peptide: peptide substrate, H3K27cr, used to treat cell lysates",luminescence of ENL(YEATS)-HiBiT in cell lysates,ENL(YEATS)-HiBiT [1],luminescence was increased
O=C(/C=C/N1C[C@H]2C[C@@H]1CN2c1ccccn1)c1ccccc1O [PFI-3],concentration required to elevate the luminescence from SMARCA4(BD)-HiBiT,SMARCA4(BD)-HiBiT; ITDR,80 µM
same,luminescence of SMARCA4(BD)-HiBiT,SMARCA4(BD)-HiBiT,able to elevate luminescence
O=C(/C=C/c1ccc(-n2ccnc2)cc1)N1CCN(C(=O)c2ccco2)CC1 [sCGT990],covalent adducts with ENL YEATS,ENL YEATS [3],unable to identify covalent adducts
same,stabilization of endogenous ENL by immunoblot-based CETSA,endogenous ENL protein,"weak, if any, stabilization"
same,concentration required to reliably elevate ENL(YEATS)-HiBiT luminescence,"ENL(YEATS)-HiBiT [2]; living cells, dose-response",80 µM
same,IC50,AF9 YEATS,62 µM
same,inhibition of BRD4 BD1 association with tetra-acetyl H4,BRD4 bromodomain 1 (BD1),does not inhibit
same,"IC50, HTRF ENL YEATS association with H3K27cr",ENL YEATS [4],19 µM
same,binding to YEATS4/GAS41,YEATS4/GAS41,does not efficiently bind
